Laboratory results published in ChEMBL document CHEMBL1137504, “Effect of indole ethyl isothiocyanates on proliferation, apoptosis, and MAPK signaling in neuroblastoma cell lines” (Bioorg Med Chem Lett, 2007).
The source made the active and inactive calls. The rule behind the calls is not given here.

What was measured:
[1] = test system: SH-SY5Y; test: Cytotoxicity against SH-SY5Y cells after 48 hrs by MTS assay; assay type: functional, cell-based; conditions: Homo sapiens
Procedure, shortened: (§1)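 Cells were seeded at 5 × 10^5 per T75 flask and grown to about 80% confluency. Lines were NB (IMR-32, SH-SY5Y, SMS-KCNR, SK-N-SH) or primary human lung fibroblasts (LF1, passage 10). Cells were exposed to 2.5–40 μM drug for 48 hrs and viability was read by MTS. Triplicates were run, and values are mean ± SD of a representative experiment as % viability of untreated cells.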

[2] = test system: SK-N-SH; test: Cytotoxicity against human SK-N-SH cells after 48 hrs; assay type: functional, cell-based; procedure, shortened: as §1
[3] = test system: SMS-KCNR; test: Cytotoxicity against SMS-KCNR cells after 48 hrs by MTS assay; assay type: functional, cell-based; conditions: Homo sapiens; procedure, shortened: as §1
[4] = test system: IMR-32; test: Cytotoxicity against IMR32 cells after 48 hrs by MTS assay; assay type: functional, cell-based; conditions: Homo sapiens; procedure, shortened: as §1
[5] = test system: SMS-KCNR; test: Induction of apoptosis in SMS-KCNR cells assessed as increase in caspase 8 activation by Western blotting; assay type: functional, cell-based; conditions: Homo sapiens
Procedure, shortened: (§2)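 SMS-KCNR cells at about 80% confluency were treated with 3 μM drug for the indicated times, then lysed in NP-40 buffer with protease and phosphatase inhibitors. Lysates (50 μg protein per lane) were run on 12% SDS-PAGE and blotted to PVDF. Blots were blocked in 5% milk and probed overnight at 4 °C with 1:1000 primary antibodies in 5% BSA. Targets were phospho and total JNK, p38 and Akt, pro and active caspase-3, -8 and -9, and cleaved PARP-1, with β-actin as loading control.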

[6] = Cell cycle arrest in SMS-KCNR cells by accumulation at S phase at 3 uM after 24 hrs by flow cytometry; assay type: functional, cell-based; conditions: Homo sapiens
Procedure, shortened: (§3)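 Cells were plated in 100 mm dishes at 7.5 × 10^5 per dish, left to attach overnight, then exposed to 3.0 μM drug for 12 or 24 hrs. Floating and scraped adherent cells were pooled and fixed in ice-cold 70% ethanol for 30 min. They were stained with 50 μg/mL propidium iodide plus 100 μg/mL RNase, 30 min at 37 °C in the dark. Flow cytometry read 10,000 gated single-cell events per sample. Results are given as % of cells per sub-population, with sub-G0/G1 taken as apoptotic.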

[7] = test system: SMS-KCNR; test: Reduction of SMS-KCNR cell viability at 5 uM after 48 hrs in presence of Z-LEHD-FMK; assay type: functional, cell-based; conditions: Homo sapiens
Procedure, shortened: (§4)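 SMS-KCNR cells were pre-incubated for 2 hrs with 40 μM caspase inhibitor (Z-VAD-FM, Z-DEVD-FMK, Z-IETD-FMK or Z-LEHD-FMK). Drug was then added at 5.0 μM for 48 hrs and viability measured. Triplicates were run, and values are mean ± SD of a representative experiment as % viability of untreated cells.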

[8] = test system: SMS-KCNR; test: Inhibition of cell proliferation of SMS-KCNR cells […] after 48 hrs by BrdU assay; assay type: functional, cell-based; conditions: Homo sapiens
Procedure, shortened: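 SMS-KCNR cells were plated at 5 × 10^3 per well, attached overnight, and treated with 300 nM–5 μM drug for 48 hrs. BrdU (10 μM final) was added for a further 6 hrs. Fixed cells were incubated with anti-BrdU–peroxidase for 2 hrs at 37 °C, developed with TMB, stopped with sulfuric acid, and read at 450 nm after blank subtraction. Triplicates were run, expressed as % of untreated absorbance.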

[9] = Induction of apoptosis in SMS-KCNR cells at 3 uM after 12 hrs by flow cytometry; assay type: functional, Homo sapiens; procedure, shortened: as §3
[10] = Cell cycle arrest in SMS-KCNR cells by accumulation at G2/M phase at 3 uM after 12 hrs by flow cytometry; assay type: functional, cell-based; conditions: Homo sapiens; procedure, shortened: as §3
[11] = Cell cycle arrest in SMS-KCNR cells by accumulation at G2/M phase at 3 uM after 24 hrs by flow cytometry; assay type: functional, cell-based; conditions: Homo sapiens; procedure, shortened: as §3
[12] = Cytotoxicity against lung fibroblast cells after 48 hrs by MTS assay; assay type: cell-based; conditions: human; procedure, shortened: as §1
[13] = test system: SMS-KCNR; test: Cytotoxicity against SMS-KCNR cells at 2.5 uM to 5.0 uM after 48 hrs by MTS assay; assay type: functional, cell-based; conditions: Homo sapiens; procedure, shortened: as §1
[14] = test system: SMS-KCNR; test: Induction of apoptosis in SMS-KCNR cells assessed as increase in caspase 3 activation by Western blotting; assay type: functional, cell-based; conditions: Homo sapiens; procedure, shortened: as §2
[15] = test system: SMS-KCNR; test: Reduction of SMS-KCNR cell viability at 5 uM after 48 hrs in presence of Z-IETD-FMK; assay type: functional, cell-based; conditions: Homo sapiens; procedure, shortened: as §4
[16] = Cell cycle arrest in SMS-KCNR cells by accumulation at G0/G1 phase at 3 uM after 24 hrs by flow cytometry; assay type: functional, cell-based; conditions: Homo sapiens; procedure, shortened: as §3
[17] = molecular target: RAC-alpha serine/threonine-protein kinase (Homo sapiens) (UniProt P31749); test: Inhibition of AKT in SMS-KCNR cells after 36 hrs by Western blotting; assay type: cell-based; procedure, shortened: as §2
Chain of RAC-alpha serine/threonine-protein kinase (Homo sapiens) (P31749 whole entry): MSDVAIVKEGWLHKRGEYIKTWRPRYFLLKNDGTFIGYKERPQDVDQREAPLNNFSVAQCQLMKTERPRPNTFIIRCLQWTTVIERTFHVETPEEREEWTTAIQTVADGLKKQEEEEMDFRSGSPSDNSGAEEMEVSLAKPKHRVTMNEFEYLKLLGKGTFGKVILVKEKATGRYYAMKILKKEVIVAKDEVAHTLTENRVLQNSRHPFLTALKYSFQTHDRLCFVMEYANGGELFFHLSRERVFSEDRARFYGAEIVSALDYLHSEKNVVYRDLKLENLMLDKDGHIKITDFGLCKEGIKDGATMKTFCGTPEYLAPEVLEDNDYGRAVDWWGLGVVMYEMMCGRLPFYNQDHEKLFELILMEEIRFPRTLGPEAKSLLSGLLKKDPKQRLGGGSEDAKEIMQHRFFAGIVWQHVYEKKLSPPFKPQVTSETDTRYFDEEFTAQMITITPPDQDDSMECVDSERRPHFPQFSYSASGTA

[18] = Cell cycle arrest in SMS-KCNR cells by accumulation at S phase at 3 uM after 12 hrs by flow cytometry; assay type: functional, cell-based; conditions: Homo sapiens; procedure, shortened: as §3
[19] = test system: SMS-KCNR; test: Induction of apoptosis in SMS-KCNR cells assessed as increase in PARP1 activation by Western blotting; assay type: functional, cell-based; conditions: Homo sapiens; procedure, shortened: as §2
[20] = test system: SMS-KCNR; test: Induction of apoptosis in SMS-KCNR cells assessed as increase in caspase 9 activation by Western blotting; assay type: functional, cell-based; conditions: Homo sapiens; procedure, shortened: as §2
[21] = test system: SMS-KCNR; test: Reduction of SMS-KCNR cell viability at 5 uM after 48 hrs in presence of Z-DEVD-FMK; assay type: functional, cell-based; conditions: Homo sapiens; procedure, shortened: as §4
[22] = test system: SMS-KCNR; test: Reduction of SMS-KCNR cell viability at 5 uM after 48 hrs in presence of Z-VAD-FM; assay type: functional, cell-based; conditions: Homo sapiens; procedure, shortened: as §4
[23] = test system: SMS-KCNR; test: Effect on JNK activation in SMS-KCNR cells after 1 hr by Western blotting; assay type: cell-based; conditions: Homo sapiens; procedure, shortened: as §2
[24] = molecular target: MAP kinase p38 (Homo sapiens) (UniProt O15264+Q15759+Q16539+P53778); test: Effect on p38 activation in SMS-KCNR cells after 1 hr by Western blotting; assay type: cell-based; procedure, shortened: as §2
[25] = Induction of apoptosis in SMS-KCNR cells at 3 uM after 24 hrs by flow cytometry; assay type: functional, Homo sapiens; procedure, shortened: as §3
[26] = Cell cycle arrest in SMS-KCNR cells by accumulation at G0/G1 phase at 3 uM after 12 hrs by flow cytometry; assay type: functional, cell-based; conditions: Homo sapiens; procedure, shortened: as §3

Q: Which Activity [1] does the source give for `S=C=NCCc1c[nH]c2ccc(OCc3ccccc3)cc12` here?
A: Dose-dependent effect

Q: What about the IC50 [2] of the same compound?
A: < 2500 nM

Q: And the Activity [3]?
A: Dose-dependent effect

Q: What about the Activity [4] of the same compound?
A: Dose-dependent effect

Q: What does the source list for `Cc1cccc2c(CCN=C=S)c[nH]c12`?
A: Activity [5]: Active; Activity [6]: 6.5%; Activity [7]: Active; Activity [8]: Active; Activity [9]: 19.7%; Activity [10]: 26.3%; Activity [11]: 24.5%; Activity [1]: Dose-dependent effect; Activity [12]: Not Active; IC50 [2]: < 2500 nM; Activity [13]: Active; Activity [14]: Active; Activity [15]: Active; Activity [16]: 68.9%; Activity [17]: Active; Activity [18]: 7.3%; Activity [19]: Active; Activity [20]: Active; Activity [21]: Active; Activity [3]: Dose-dependent effect; Activity [22]: Active; Activity [4]: Dose-dependent effect; Activity [23]: Active; Activity [24]: Active; Activity [25]: 18.8%; Activity [26]: 66.4%
